Test results: PMC11583631 (RSC Advances, 2024)
Read-outs that look alike come from different tables or passages of the source.

Tests used:
[1] = tested on: bacterial tyrosinase enzyme; assay: in vitro bacterial tyrosinase inhibition assay; type: biochemical; settings: L-tyrosine substrate; for Percentage inhibition: 37 °C, absorbance 475 nm; for IC50: by extrapolation of the graph
[2] = target: bacterial tyrosinase enzyme; settings: standard inhibitors; ref [50]; cited from earlier work
tyrosinase enzyme = assay: kinetic studies; type: biochemical, bacterial; settings: Lineweaver–Burk and Dixon plots, tyrosine 0.1–1 mM
Summary of the method: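 Isolated bacterial tyrosinase; pre-incubation and measurement timing as in the main inhibition assay. Lineweaver–Burk: 1/V vs 1/[S]. Ki (EI) and Ki′ (ESI) from secondary plots of slope and intercept vs inhibitor concentration. Dixon plot (1/V vs inhibitor concentration) confirmed inhibition type.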

Compound | Percentage inhibition [1] | IC50 [2] [µM] | IC50 [1] [µM] | type of inhibition (tyrosinase enzyme)
O=c1cc(CO)occ1O [Kojic acid, reference compound] | 6.80 ± 0.58 | 30.3 ± 0.75 |  | 
COc1ccc(OC)c(NC(=O)CSc2nnc(-c3cc4c(ccc5ccccc54)o3)n2-c2ccccc2)c1 [20d, N-(2,5-dimethoxyphenyl)-2-((5-(naphtho[2,1-b]furan-2-yl)-4-phenyl-4H-1,2,4-triazol-3-yl)thio)acetamide] | 22.77 ± 0.17 |  |  | 
O=C(CSc1nnc(-c2cc3c(ccc4ccccc43)o2)n1-c1ccccc1)N1CCOCC1 [20i, 1-Morpholino-2-((5-(naphtho[2,1-b]furan-2-yl)-4-phenyl-4H-1,2,4-triazol-3-yl)thio)ethanone] | 30.55 ± 0.1 |  | 1.99 ± 0.07 | 
O=C1O[C@H]([C@@H](O)CO)C(O)=C1O [Ascorbic acid, reference compound] | 58.66 ± 1.00 | 11.5 ± 1 |  | 
CCNC(=O)CSc1nnc(-c2cc3c(ccc4ccccc43)o2)n1-c1ccccc1 [20c, N-ethyl-2-((5-(naphtho[2,1-b]furan-2-yl)-4-phenyl-4H-1,2,4-triazol-3-yl)thio)acetamide] | 22.62 ± 0.30 |  |  | 
O=C(CSc1nnc(-c2cc3c(ccc4ccccc43)o2)n1-c1ccccc1)Nc1ccccc1Cl [20f, N-(2-chlorophenyl)-2-((5-(naphtho[2,1-b]furan-2-yl)-4-phenyl-4H-1,2,4-triazol-3-yl)thio)acetamide] | 32.34 ± 0.07 |  | 0.51 ± 0.12 | non-competitively
COc1ccccc1NC(=O)CSc1nnc(-c2cc3c(ccc4ccccc43)o2)n1-c1ccccc1 [20g, N-(2-methoxyphenyl)-2-((5-(naphtho[2,1-b]furan-2-yl)-4-phenyl-4H-1,2,4-triazol-3-yl)thio)acetamide] | 5.40 ± 0.05 |  | 12.9 ± 0.15 | 
Cc1ccc(C)c(NC(=O)CSc2nnc(-c3cc4c(ccc5ccccc54)o3)n2-c2ccccc2)c1 [20b, N-(2,5-dimethylphenyl)-2-((5-(naphtho[2,1-b]furan-2-yl)-4-phenyl-4H-1,2,4-triazol-3-yl)thio)acetamide] | 31.40 ± 0.25 |  |  | 
CCN(CC)C(=O)CSc1nnc(-c2cc3c(ccc4ccccc43)o2)n1-c1ccccc1 [20j, N,N-diethyl-2-((5-(naphtho[2,1-b]furan-2-yl)-4-phenyl-4H-1,2,4-triazol-3-yl)thio)acetamide] | 2.61 ± 0.50 |  | 23.03 ± 0.18 | 
CCCCc1ccc(NC(=O)CSc2nnc(-c3cc4c(ccc5ccccc54)o3)n2-c2ccccc2)cc1 [20a, N-(4-butylphenyl)-2-((5-(naphtho[2,1-b]furan-2-yl)-4-phenyl-4H-1,2,4-triazol-3-yl)thio)acetamide] | 22.84 ± 0.05 |  |  | 
O=C(CSc1nnc(-c2cc3c(ccc4ccccc43)o2)n1-c1ccccc1)Nc1ccc(F)cc1 [20h, N-(4-fluorophenyl)-2-((5-(naphtho[2,1-b]furan-2-yl)-4-phenyl-4H-1,2,4-triazol-3-yl)thio)acetamide] | 13.92 ± 0.11 |  | 9.36 ± 0.06 | 
